# From ChEMBL document CHEMBL1144522, “Novel C2-C3' N-peptide linked macrocyclic taxoids. Part 2: synthesis and biological activities of docetaxel analogues with a peptide side chain at C2 and their macrocyclic derivatives” (Bioorg Med Chem, 2007)
# Activity calls are given as the source filed them. The rule behind the calls is not given here. *1 amine or outer side, *2 acyl side, *3 side chain or, on linkers, in order; H or OH if unused. Where a SMILES comes first, the peptide text is derived from it. Bridges are numbered along the chain shown (N, C = ends). [ ]: non-standard residue; d: D form. The star is where a group is joined. ξ: configuration not given here. X1 = CC(=O)O[C@@]12COC1C[C@H](O)[C@@]1(C)C(=O)[C@H](O)C3=C(C)[C@@H](OC(=O)[C@H](O)[C@@H](NC(=O)[*:1])c4ccccc4)C[C@@](O)([C@@H](O[*:2])C21)C3(C)C; ξD = NC(CC(=O)O)C(=O)O; OtBu = CC(C)(C)O*
# Legend:
# Tubulin = assay: (§1) Tubulin interaction assessed as inhibition of cold-induced microtubule disassembly; type: protein-complex assay, Homo sapiens
# Procedure, shortened: (§2)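 Microtubular protein was purified from mammalian brain. The assay followed the rate of microtubule disassembly. IC50 is the concentration that inhibits that rate by 50%. Run by an established literature protocol.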
# KB = assay: Cytotoxicity against human KB cells after 72 hrs; type: cell-based; conditions: for IC50: Homo sapiens, KB; for Activity: human, kb
# Procedure, shortened: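 Cell proliferation measured after 72 h incubation with compound. IC50 is the drug concentration that inhibits proliferation by 50%. Run by an established literature protocol.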
# Tubulin (Homo sapiens) = Tubulin (Homo sapiens) (UniProt P68371+Q9H4B7+P0DPH7+P68366+Q13509+Q71U36+P04350+Q3ZCM7+P07437+P68363+Q9BQE3+Q6PEY2+Q13885+Q9BVA1+Q9BUF5); assay: as §1; type: protein-complex assay; procedure, shortened: as §2
Compound,IC50 (Tubulin) [nM],IC50 (KB) [nM],Activity (Tubulin (Homo sapiens)),Activity (KB)
CC(=O)O[C@@]12COC1C[C@H](O)[C@@]1(C)C(=O)[C@H](O)C3=C(C)[C@@H](OC(=O)C(O)[C@@H](NC(=O)N[C@H](C(=O)N4CCC[C@H]4C(=O)NCC(=O)NCC(=O)O)C(C)C)c4ccccc4)C[C@@](O)([C@@H](OC(=O)c4cccc(N)c4)C21)C3(C)C (some centres undefined),1000,> 10000,,
CC(=O)O[C@@]12CO[C@@H]1C[C@H](O)[C@@]1(C)C(=O)[C@H](O)C3=C(C)[C@@H](OC(=O)[C@H](O)[C@@H](NC(=O)OC(C)(C)C)c4ccccc4)C[C@@](O)([C@@H](OC(=O)c4ccccc4)[C@H]21)C3(C)C [DOCETAXEL],500,0.1,,
CC(=O)O[C@@]12COC1C[C@H](O)[C@@]1(C)C(=O)[C@H](O)C3=C(C)[C@@H](OC(=O)[C@H](O)[C@@H](NC(=O)OC(C)(C)C)c4ccccc4)C[C@@](O)([C@@H](OC(=O)[C@@H](NC(=O)[C@@H]4CCCN4C(=O)CNC(=O)CN)C(C)C)C21)C3(C)C (some centres undefined),,,inactive,Not Active
CC(=O)O[C@@]12COC1C[C@H](O)[C@@]1(C)C(=O)[C@H](O)C3=C(C)[C@@H](OC(=O)[C@H](O)[C@@H](NC(=O)NCC(=O)N[C@@H](CO)C(=O)N[C@@H](Cc4ccc(O)cc4)C(=O)O)c4ccccc4)C[C@@](O)([C@@H](OCc4ccccc4)C21)C3(C)C (some centres undefined),1000,1050,,
CC(=O)O[C@@]12COC1C[C@H](O)[C@@]1(C)C(=O)[C@H](O)C3=C(C)[C@@H](OC(=O)[C@H](O)[C@@H](NC(=O)OC(C)(C)C)c4ccccc4)C[C@@](O)([C@@H](OC(=O)CN)C21)C3(C)C (some centres undefined),51000,> 10000,,
CC(=O)O[C@@]12COC1C[C@H](O)[C@@]1(C)C(=O)[C@H](O)C3=C(C)[C@@H](OC(=O)[C@H](O)[C@@H](NC(=O)OC(C)(C)C)c4ccccc4)C[C@@](O)([C@@H](OC(=O)CNC(=O)Oc4ccccc4)C21)C3(C)C (some centres undefined),,90,inactive,
COC(=O)[C@@H](CCSC)NC(=O)[C@H](Cc1ccccc1)NC(=O)[C@@H](NC(=O)N[C@@H](c1ccccc1)[C@@H](O)C(=O)O[C@H]1C[C@@]2(O)[C@@H](OCc3ccccc3)C3[C@]4(OC(C)=O)COC4C[C@H](O)[C@@]3(C)C(=O)[C@H](O)C(=C1C)C2(C)C)C(C)C (some centres undefined),2600,,,
CC(=O)O[C@@]12COC1C[C@H](O)[C@@]1(C)C(=O)[C@H](O)C3=C(C)[C@@H]4C[C@@](O)([C@@H](OC(=O)c5cccc(c5)NC(=O)CNC(=O)CNC(=O)[C@@H]5CCCN5C(=O)[C@H](C(C)C)NC(=O)N[C@@H](c5ccccc5)[C@@H](O)C(=O)O4)C21)C3(C)C (some centres undefined),,,,Non-toxic
CC(=O)O[C@@]12COC1C[C@H](O)[C@@]1(C)C(=O)[C@H](O)C3=C(C)[C@@H](OC(=O)C(O)C(NC(=O)N[C@H](C(=O)N4CCC[C@H]4C(=O)NCC(=O)O)C(C)C)c4ccccc4)C[C@@](O)([C@@H](OCc4ccccc4)C21)C3(C)C (some centres undefined),600,> 10000,,
CC(=O)O[C@@]12COC1C[C@H](O)[C@@]1(C)C(=O)[C@H](O)C3=C(C)[C@@H](OC(=O)[C@H](O)[C@@H](NC(=O)OC(C)(C)C)c4ccccc4)C[C@@](O)([C@@H](OC(=O)CNC(=O)CN)C21)C3(C)C (some centres undefined),,,inactive,Not Active
CC(=O)O[C@@]12COC1C[C@H](O)[C@@]1(C)C(=O)[C@H](O)C3=C(C)[C@@H](OC(=O)C(O)[C@@H](NC(=O)N[C@H](C(=O)N4CCC[C@H]4C(=O)NCC(=O)NCC(=O)OCc4ccccc4)C(C)C)c4ccccc4)C[C@@](O)([C@@H](OC(=O)c4cccc([N+](=O)[O-])c4)C21)C3(C)C (some centres undefined),500,> 10000,,
CC(=O)O[C@@]12COC1C[C@H](O)[C@@]1(C)C(=O)[C@H](O)C3=C(C)[C@@H]4C[C@@](O)([C@@H](OC(=O)CNC(=O)CNC(=O)[C@@H]5CCCN5C(=O)[C@H](C(C)C)NC(=O)N[C@@H](c5ccccc5)[C@@H](O)C(=O)O4)C21)C3(C)C (some centres undefined),,,,Non-toxic
CC(=O)O[C@@]12COC1C[C@H](O)[C@@]1(C)C(=O)[C@H](O)C3=C(C)[C@@H](OC(=O)[C@H](O)[C@@H](NC(=O)N[C@H](C(=O)OCc4ccccc4)C(C)C)c4ccccc4)C[C@@](O)([C@@H](OCc4ccccc4)C21)C3(C)C (some centres undefined),800,4,,
COC(=O)[C@H](CCSC)NC(=O)[C@H](Cc1ccccc1)NC(=O)[C@@H](NC(=O)N[C@@H](c1ccccc1)[C@@H](O)C(=O)O[C@H]1C[C@@]2(O)[C@@H](OCc3ccccc3)C3[C@]4(OC(C)=O)COC4C[C@H](O)[C@@]3(C)C(=O)[C@H](O)C(=C1C)C2(C)C)C(C)C (some centres undefined),,1100,,
CC(=O)O[C@@]12COC1C[C@H](O)[C@@]1(C)C(=O)[C@H](O)C3=C(C)[C@@H](OC(=O)[C@H](O)[C@@H](NC(=O)OC(C)(C)C)c4ccccc4)C[C@@](O)([C@@H](OC(=O)[C@@H]4CCCN4C(=O)CNC(=O)CN)C21)C3(C)C (some centres undefined),,,inactive,Not Active
CC(=O)O[C@@]12COC1C[C@H](O)[C@@]1(C)C(=O)[C@H](O)C3=C(C)[C@@H](OC(=O)[C@H](O)[C@@H](NC(=O)NCC(=O)N[C@@H](COCc4ccccc4)C(=O)N[C@@H](Cc4ccc(OCc5ccccc5)cc4)C(=O)OCc4ccccc4)c4ccccc4)C[C@@](O)([C@@H](OCc4ccccc4)C21)C3(C)C (some centres undefined),,90,inactive,
CC(=O)O[C@@]12COC1C[C@H](O)[C@@]1(C)C(=O)[C@H](O)C3=C(C)[C@@H]4C[C@@](O)([C@@H](OC(=O)CNC(=O)C(CC(=O)OC(C)(C)C)NC(=O)CNC(=O)CNC(=O)[C@@H]5CCCN5C(=O)[C@H](C(C)C)NC(=O)N[C@@H](c5ccccc5)[C@@H](O)C(=O)O4)C21)C3(C)C (some centres undefined) (VPGG[ξD](OtBu)G; linker N-C via X1),,,,Non-toxic
